Assay results: ChEMBL document CHEMBL1177753, “Cytotoxic bisbenzylisoquinoline alkaloids from the roots of Cyclea racemosa” (J Nat Prod, 2010)

Experiments:
Type in all cases: functional, cell-based
HCT-8 = experiment: Cytotoxicity against human HCT8 cells after 3 days by MTT assay; conditions: HCT-8, 72 h
Procedure, shortened: (§1)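 Human tumor cells grown in RPMI-1640 with 5% fetal bovine serum. Freshly trypsinized cells seeded at 5000 cells per well in 96-well plates. Compounds added from DMSO-diluted stock. After three days of culture, attached cells stained with MTT, bound dye solubilized, absorbance read at 540 nm. IC50 taken as the concentration giving 50% growth inhibition, averaged from triplicate determinations.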

Bel-7402 = experiment: Cytotoxicity against human Bel7402 cells after 3 days by MTT assay; conditions: Bel-7402, 72 h; procedure, shortened: as §1
A2780 = experiment: Cytotoxicity against human A2780 cells after 3 days by MTT assay; conditions: A2780, 72 h; procedure, shortened: as §1

| SMILES | IC50 (HCT-8) | IC50 (Bel-7402) | IC50 (A2780) |
| --- | --- | --- | --- |
| COc1cc2c3cc1Oc1cc(ccc1O)C[C@H]1c4c(cc(OC)c(OC)c4Oc4ccc(cc4)C[C@H]3N(C)CC2)CCN1C [RACEMOSIDINE B] | 9.72 µM | 4.62 µM | > 10 µM |
| COc1cc2c3cc1Oc1c(O)c(OC)cc4ccnc(c14)Cc1ccc(cc1)Oc1cc(ccc1O)C[C@H]3N(C)CC2 [RACEMOSININE B] | > 10 µM | > 10 µM | > 10 µM |
| COc1cc2c3cc1Oc1cc(ccc1O)C[C@@H]1c4c(cc(OC)c5c4Oc4ccc(cc4CO5)C[C@H]3N(C)CC2)CCN1C [RACEMOSIDINE A] | 2.8 µM | 6.09 µM | 6.7 µM |
| COc1cc2c3cc1Oc1c(O)c(OC)cc4ccnc(c14)Cc1ccc(cc1)Oc1cc(ccc1O)C[C@H]3[N+](C)([O-])CC2 (stereo partly drawn) [RACEMOSININE C] | > 10 µM | > 10 µM | > 10 µM |
| CC(=O)O[C@H]1C(=O)[C@@]2(C)[C@H]([C@H](OC(=O)c3ccccc3)[C@]3(O)C[C@H](OC(=O)[C@H](O)[C@@H](NC(=O)c4ccccc4)c4ccccc4)C(C)=C1C3(C)C)[C@]1(OC(C)=O)CO[C@@H]1C[C@@H]2O [PACLITAXEL] | 0.67 µM | 1.8 µM | 0.65 µM |
| COc1ccc2cc1Oc1cc3c(cc1OC)CCN(C)[C@@H]3Cc1ccc(cc1)Oc1c(OC)c(O)cc3c1[C@H](C2)N(C)CC3 [RACEMOSIDINE C] | 6.04 µM | 7.53 µM | > 10 µM |
